Experiments:
[1] = target: Neuronal acetylcholine receptor subunit alpha-7 (Homo sapiens) (UniProt P36544); assay: Activity at human recombinant alpha7 nAChR expressed in Xenopus oocytes assessed as effect on acetylcholine-induced activation at 3 uM by two-electrode voltage clamp technique relative to control; format: cell-based; conditions: Oocyte
In short: (§1)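 Two-electrode voltage clamp of Xenopus oocytes injected with 1–5 ng cRNA and kept in Barth's solution at 15°C for 2–5 days. Oocytes were perfused with 90 mM NaCl, 1.0 KCl, 0.5 BaCl2, 0.005 EDTA, 10 HEPES, pH 7.4, 23°C, and held at -40 mV. Compound was co-applied at 3 µM with agonist from 20 mM DMSO stocks, final DMSO 0.05–0.5%.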

[2] = target: Muscarinic acetylcholine receptor M4 (Homo sapiens) (UniProt P08173); assay: Inhibition of M4 receptor (unknown origin) at 5 uM by psychoactive drug screening programme assay
In short: (§2)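 Radioligand binding screen run by PDSP. Displacement of ligand binding was measured with test compound at 5 µM, n=4 per target.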

[3] = target: 5-hydroxytryptamine receptor 1E (Homo sapiens) (UniProt P28566); assay: Inhibition of serotonin 5-HT1E receptor (unknown origin) at 5 uM by psychoactive drug screening programme assay; in short: as §2
[4] = target: 5-hydroxytryptamine receptor 1D (Homo sapiens) (UniProt P28221); assay: Inhibition of serotonin 5-HT1D receptor (unknown origin) at 5 uM by psychoactive drug screening programme assay; in short: as §2
[5] = target: Gamma-aminobutyric acid receptor subunit rho-1 (Homo sapiens) (UniProt P24046); assay: Activity at human recombinant GABA(C) receptor expressed in Xenopus oocytes assessed as effect on GABA-induced activation at 3 uM by two-electrode voltage clamp technique relative to control; format: cell-based; conditions: Oocyte; in short: as §1
[6] = target: Sodium-dependent serotonin transporter (Homo sapiens) (UniProt P31645); assay: Inhibition of serotonin transporter (unknown origin) at 5 uM by psychoactive drug screening programme assay
[7] = target: 5-hydroxytryptamine receptor 2C (Homo sapiens) (UniProt P28335); assay: Inhibition of serotonin 5-HT2C receptor (unknown origin) at 5 uM by psychoactive drug screening programme assay; in short: as §2
[8] = target: Ionotropic glutamate receptor NMDA 1/2D (Rattus norvegicus) (UniProt P35439+Q62645); assay: Activity at rat recombinant GluN1/GluN2D receptor expressed in Xenopus oocytes assessesed as effect of glycine/glutamate-induced response at 3 uM by two-electrode voltage clamp technique relative to control; format: cell-based; conditions: Oocyte; in short: as §1
[9] = target: D(4) dopamine receptor (Homo sapiens) (UniProt P21917); assay: Inhibition of dopamine D4 receptor (unknown origin) at 5 uM by psychoactive drug screening programme assay; in short: as §2
[10] = target: Muscarinic acetylcholine receptor M5 (Homo sapiens) (UniProt P08912); assay: Inhibition of M5 receptor (unknown origin) at 5 uM by psychoactive drug screening programme assay; in short: as §2
[11] = target: Alpha-2B adrenergic receptor (Homo sapiens) (UniProt P18089); assay: Inhibition of adrenergic alpha2B receptor (unknown origin) at 5 uM by psychoactive drug screening programme assay; in short: as §2
[12] = target: Kappa-type opioid receptor (Homo sapiens, UniProt P41145); assay: Inhibition of kappa opioid receptor (unknown origin) by psychoactive drug screening programme assay
[13] = target: Histamine H1 receptor (Homo sapiens) (UniProt P35367); assay: Inhibition of H1 histamine receptor (unknown origin) at 5 uM by psychoactive drug screening programme assay; in short: as §2
[14] = target: 5-hydroxytryptamine receptor 3A (Homo sapiens) (UniProt P46098); assay: Inhibition of serotonin 5-HT3 receptor (unknown origin) at 5 uM by psychoactive drug screening programme assay
[15] = target: Alpha-1D adrenergic receptor (Homo sapiens) (UniProt P25100); assay: Inhibition of adrenergic alpha1D receptor (unknown origin) at 5 uM by psychoactive drug screening programme assay; in short: as §2
[16] = target: 5-hydroxytryptamine receptor 3A (Rattus norvegicus) (UniProt P35563); assay: Activity at rat recombinant serotonin 5-HT3A receptor expressed in Xenopus oocytes assessed as effect on serotonin-induced activation at 3 uM by two-electrode voltage clamp technique relative to control; format: cell-based; conditions: Oocyte; in short: as §1
[17] = target: Neuronal acetylcholine receptor; alpha4/beta2 (Homo sapiens) (UniProt P17787+P43681); assay: Activity at human recombinant alpha4beta2 nAChR expressed in Xenopus oocytes assessed as effect on acetylcholine-induced activation at 3 uM by two-electrode voltage clamp technique relative to control; format: cell-based; conditions: Oocyte; in short: as §1
[18] = target: Neuronal acetylcholine receptor; alpha3/beta4 (Homo sapiens) (UniProt P30926+P32297); assay: Activity at human recombinant alpha3beta4 nAChR expressed in Xenopus oocytes assessed as effect on acetylcholine-induced activation at 3 uM by two-electrode voltage clamp technique relative to control; format: cell-based; conditions: Oocyte; in short: as §1
[19] = target: Muscarinic acetylcholine receptor M2 (Homo sapiens) (UniProt P08172); assay: Inhibition of M2 receptor (unknown origin) at 5 uM by psychoactive drug screening programme assay; in short: as §2
[20] = target: Histamine H2 receptor (Homo sapiens) (UniProt P25021); assay: Inhibition of H2 histamine receptor (unknown origin) at 5 uM by psychoactive drug screening programme assay; in short: as §2
[21] = target: Glutamate receptor 2 (Rattus norvegicus) (UniProt P19491); assay: Activity at rat recombinant GluA2 receptor expressed in Xenopus oocytes assessed as effect on glutamate-induced response at 3 uM by two-electrode voltage clamp technique relative to control; format: cell-based; conditions: Oocyte; in short: as §1
[22] = target: Alpha-2A adrenergic receptor (Homo sapiens) (UniProt P08913); assay: Inhibition of adrenergic alpha2A receptor (unknown origin) at 5 uM by psychoactive drug screening programme assay; in short: as §2
[23] = target: Nicotinic acetylcholine receptor alpha9/alpha10 (Rattus norvegicus) (UniProt P43144+Q9JLB5); assay: Activity at rat recombinant alpha9alpha10 nAChR expressed in Xenopus oocytes assessed as effect on acetylcholine-induced response at 3 uM by two-electrode voltage clamp technique relative to control; format: cell-based; conditions: Oocyte; in short: as §1
[24] = target: 5-hydroxytryptamine receptor 1A (Homo sapiens) (UniProt P08908); assay: Inhibition of serotonin 5-HT1A receptor (unknown origin) at 5 uM by psychoactive drug screening programme assay; in short: as §2
[25] = target: Alpha-2C adrenergic receptor (Homo sapiens) (UniProt P18825); assay: Inhibition of adrenergic alpha2C receptor (unknown origin) at 5 uM by psychoactive drug screening programme assay; in short: as §2
[26] = target: Beta-2 adrenergic receptor (Homo sapiens) (UniProt P07550); assay: Inhibition of adrenergic beta2 receptor (unknown origin) at 5 uM by psychoactive drug screening programme assay; in short: as §2
[27] = target: Sigma non-opioid intracellular receptor 1 (Homo sapiens) (UniProt Q99720); assay: Inhibition of sigma1 receptor (unknown origin) at 5 uM by psychoactive drug screening programme assay
[28] = target: D(1A) dopamine receptor (Homo sapiens) (UniProt P21728); assay: Inhibition of dopamine D1 receptor (unknown origin) at 5 uM by psychoactive drug screening programme assay; in short: as §2
[29] = target: Glutamate NMDA receptor; Grin1/Grin2a (Rattus norvegicus) (UniProt P35439+Q00959); assay: Activity at rat recombinant GluN1/GluN2A receptor expressed in Xenopus oocytes assessesed as effect of glycine/glutamate-induced response at 3 uM by two-electrode voltage clamp technique relative to control; format: cell-based; conditions: Oocyte; in short: as §1
[30] = target: D(1B) dopamine receptor (Homo sapiens) (UniProt P21918); assay: Inhibition of dopamine D5 receptor (unknown origin) at 5 uM by psychoactive drug screening programme assay; in short: as §2

Chain of Alpha-1D adrenergic receptor (Homo sapiens) (P25100 whole entry): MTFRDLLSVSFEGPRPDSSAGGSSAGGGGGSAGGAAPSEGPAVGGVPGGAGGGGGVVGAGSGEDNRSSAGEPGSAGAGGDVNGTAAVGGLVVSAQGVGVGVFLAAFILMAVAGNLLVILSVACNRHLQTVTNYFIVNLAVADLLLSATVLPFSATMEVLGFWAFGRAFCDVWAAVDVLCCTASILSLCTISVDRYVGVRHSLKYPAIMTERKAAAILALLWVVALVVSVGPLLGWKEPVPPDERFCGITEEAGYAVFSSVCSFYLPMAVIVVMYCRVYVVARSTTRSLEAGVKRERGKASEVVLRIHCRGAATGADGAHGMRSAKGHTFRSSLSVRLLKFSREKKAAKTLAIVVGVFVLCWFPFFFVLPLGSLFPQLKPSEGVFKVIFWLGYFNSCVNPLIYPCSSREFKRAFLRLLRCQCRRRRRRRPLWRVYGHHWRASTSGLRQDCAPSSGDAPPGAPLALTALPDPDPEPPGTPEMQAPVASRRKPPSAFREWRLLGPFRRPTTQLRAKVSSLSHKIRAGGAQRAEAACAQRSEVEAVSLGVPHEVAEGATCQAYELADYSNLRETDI
Chain of Alpha-2C adrenergic receptor (Homo sapiens) (P18825 whole entry): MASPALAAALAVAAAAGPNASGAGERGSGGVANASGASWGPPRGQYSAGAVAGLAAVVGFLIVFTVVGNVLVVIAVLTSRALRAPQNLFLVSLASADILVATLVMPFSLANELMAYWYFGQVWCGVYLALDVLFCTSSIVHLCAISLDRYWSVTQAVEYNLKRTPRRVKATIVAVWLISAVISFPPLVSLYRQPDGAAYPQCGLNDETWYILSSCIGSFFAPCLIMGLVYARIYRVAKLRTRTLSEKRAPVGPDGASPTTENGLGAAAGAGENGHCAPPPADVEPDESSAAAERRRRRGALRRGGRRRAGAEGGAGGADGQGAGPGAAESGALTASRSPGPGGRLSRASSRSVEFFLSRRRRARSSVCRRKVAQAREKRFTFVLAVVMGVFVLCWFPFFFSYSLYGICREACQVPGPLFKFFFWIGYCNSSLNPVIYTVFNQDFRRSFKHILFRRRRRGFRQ
Chain of 5-hydroxytryptamine receptor 1A (Homo sapiens) (P08908 whole entry): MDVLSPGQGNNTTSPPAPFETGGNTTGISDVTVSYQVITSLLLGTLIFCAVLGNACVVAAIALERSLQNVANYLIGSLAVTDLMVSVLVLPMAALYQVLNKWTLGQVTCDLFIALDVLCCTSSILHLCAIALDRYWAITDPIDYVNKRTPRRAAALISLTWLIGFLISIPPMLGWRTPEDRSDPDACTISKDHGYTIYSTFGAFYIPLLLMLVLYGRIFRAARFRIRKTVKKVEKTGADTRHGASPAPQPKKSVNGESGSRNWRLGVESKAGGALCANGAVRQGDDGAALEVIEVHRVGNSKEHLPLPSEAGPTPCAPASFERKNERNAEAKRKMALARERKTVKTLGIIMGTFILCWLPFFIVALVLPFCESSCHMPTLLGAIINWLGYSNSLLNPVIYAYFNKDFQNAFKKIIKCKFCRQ
Chain of Muscarinic acetylcholine receptor M5 (Homo sapiens) (P08912 whole entry): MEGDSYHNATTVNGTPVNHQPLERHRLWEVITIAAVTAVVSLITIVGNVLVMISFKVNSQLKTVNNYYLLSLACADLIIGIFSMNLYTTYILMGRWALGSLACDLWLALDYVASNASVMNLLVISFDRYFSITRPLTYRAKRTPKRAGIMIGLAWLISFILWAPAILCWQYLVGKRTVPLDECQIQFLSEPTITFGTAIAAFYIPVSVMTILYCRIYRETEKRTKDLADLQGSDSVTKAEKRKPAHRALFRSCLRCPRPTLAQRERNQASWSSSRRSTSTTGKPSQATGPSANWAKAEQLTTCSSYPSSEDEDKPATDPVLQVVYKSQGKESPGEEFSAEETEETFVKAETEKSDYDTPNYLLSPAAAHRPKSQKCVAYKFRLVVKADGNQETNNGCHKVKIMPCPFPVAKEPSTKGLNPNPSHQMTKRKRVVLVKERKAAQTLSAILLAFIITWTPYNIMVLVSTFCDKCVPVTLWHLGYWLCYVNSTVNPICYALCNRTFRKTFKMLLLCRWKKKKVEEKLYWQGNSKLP
Chain of Sigma non-opioid intracellular receptor 1 (Homo sapiens) (Q99720 whole entry): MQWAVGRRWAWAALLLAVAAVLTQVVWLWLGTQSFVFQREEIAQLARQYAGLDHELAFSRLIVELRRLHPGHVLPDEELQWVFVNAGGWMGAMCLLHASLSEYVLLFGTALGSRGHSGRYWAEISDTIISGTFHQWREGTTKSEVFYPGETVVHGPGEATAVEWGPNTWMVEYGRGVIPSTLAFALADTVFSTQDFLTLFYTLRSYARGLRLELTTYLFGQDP
Chain of Sodium-dependent serotonin transporter (Homo sapiens) (P31645 whole entry, looked up): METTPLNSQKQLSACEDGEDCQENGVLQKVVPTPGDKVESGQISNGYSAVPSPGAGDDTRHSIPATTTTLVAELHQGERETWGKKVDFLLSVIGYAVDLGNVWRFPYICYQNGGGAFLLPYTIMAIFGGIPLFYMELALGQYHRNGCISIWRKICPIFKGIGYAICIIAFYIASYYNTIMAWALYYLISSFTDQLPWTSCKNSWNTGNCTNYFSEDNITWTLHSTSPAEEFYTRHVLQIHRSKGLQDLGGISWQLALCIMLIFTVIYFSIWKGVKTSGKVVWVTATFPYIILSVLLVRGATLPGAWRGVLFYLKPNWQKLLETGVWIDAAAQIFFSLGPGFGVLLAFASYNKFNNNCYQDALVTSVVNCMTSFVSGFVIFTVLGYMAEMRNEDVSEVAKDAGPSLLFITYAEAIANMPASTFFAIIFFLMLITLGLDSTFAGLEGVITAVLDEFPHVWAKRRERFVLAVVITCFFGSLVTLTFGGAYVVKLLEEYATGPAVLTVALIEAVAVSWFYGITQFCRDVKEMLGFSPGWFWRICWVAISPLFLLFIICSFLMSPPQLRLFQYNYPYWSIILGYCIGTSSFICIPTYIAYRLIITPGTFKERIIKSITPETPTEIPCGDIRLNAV
Chain of Histamine H2 receptor (Homo sapiens) (P25021 whole entry): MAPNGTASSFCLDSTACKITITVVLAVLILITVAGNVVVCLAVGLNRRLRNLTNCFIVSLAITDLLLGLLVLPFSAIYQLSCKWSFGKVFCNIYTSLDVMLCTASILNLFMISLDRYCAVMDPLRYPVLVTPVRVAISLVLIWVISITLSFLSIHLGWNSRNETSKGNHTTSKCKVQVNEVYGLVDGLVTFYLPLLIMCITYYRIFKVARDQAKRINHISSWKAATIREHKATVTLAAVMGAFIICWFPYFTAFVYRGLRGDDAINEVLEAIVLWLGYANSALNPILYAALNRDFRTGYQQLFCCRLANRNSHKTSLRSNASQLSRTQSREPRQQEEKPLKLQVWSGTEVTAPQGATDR
Chain of Glutamate receptor 2 (Rattus norvegicus) (P19491 whole entry): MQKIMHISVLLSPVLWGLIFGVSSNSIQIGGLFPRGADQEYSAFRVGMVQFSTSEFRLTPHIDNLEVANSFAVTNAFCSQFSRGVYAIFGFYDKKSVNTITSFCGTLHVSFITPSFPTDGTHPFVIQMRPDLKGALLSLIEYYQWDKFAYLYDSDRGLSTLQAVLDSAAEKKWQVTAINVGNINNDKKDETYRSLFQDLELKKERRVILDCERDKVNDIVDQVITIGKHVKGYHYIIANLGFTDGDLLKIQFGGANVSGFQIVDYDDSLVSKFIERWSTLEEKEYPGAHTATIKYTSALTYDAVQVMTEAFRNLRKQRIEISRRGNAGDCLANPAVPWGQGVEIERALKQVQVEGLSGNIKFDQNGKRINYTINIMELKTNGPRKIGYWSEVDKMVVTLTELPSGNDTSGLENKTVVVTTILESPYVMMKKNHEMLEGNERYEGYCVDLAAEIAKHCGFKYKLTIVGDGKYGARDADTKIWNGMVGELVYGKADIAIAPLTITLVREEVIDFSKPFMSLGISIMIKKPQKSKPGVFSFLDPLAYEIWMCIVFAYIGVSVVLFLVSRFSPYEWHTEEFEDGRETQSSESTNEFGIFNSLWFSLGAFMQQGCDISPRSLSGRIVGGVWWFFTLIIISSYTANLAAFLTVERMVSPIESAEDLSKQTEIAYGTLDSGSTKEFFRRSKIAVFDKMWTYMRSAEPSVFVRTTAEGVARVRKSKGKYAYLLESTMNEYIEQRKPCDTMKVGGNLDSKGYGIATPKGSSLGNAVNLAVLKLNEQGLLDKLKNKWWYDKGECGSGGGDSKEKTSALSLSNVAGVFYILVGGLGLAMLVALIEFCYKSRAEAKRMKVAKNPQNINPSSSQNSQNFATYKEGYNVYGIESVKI
Chain of Alpha-2B adrenergic receptor (Homo sapiens) (P18089 whole entry): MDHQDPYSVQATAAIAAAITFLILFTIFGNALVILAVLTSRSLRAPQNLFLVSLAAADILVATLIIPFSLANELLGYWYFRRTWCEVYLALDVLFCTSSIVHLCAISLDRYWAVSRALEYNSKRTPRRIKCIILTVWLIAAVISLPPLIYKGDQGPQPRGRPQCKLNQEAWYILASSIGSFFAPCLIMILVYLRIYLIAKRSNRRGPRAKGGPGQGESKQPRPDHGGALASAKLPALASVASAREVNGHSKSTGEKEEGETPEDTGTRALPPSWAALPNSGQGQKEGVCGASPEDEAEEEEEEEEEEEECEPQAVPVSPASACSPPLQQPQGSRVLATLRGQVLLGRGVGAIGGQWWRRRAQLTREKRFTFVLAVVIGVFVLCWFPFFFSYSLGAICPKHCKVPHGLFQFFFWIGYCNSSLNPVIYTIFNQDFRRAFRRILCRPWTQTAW
Chain of 5-hydroxytryptamine receptor 2C (Homo sapiens) (P28335 whole entry): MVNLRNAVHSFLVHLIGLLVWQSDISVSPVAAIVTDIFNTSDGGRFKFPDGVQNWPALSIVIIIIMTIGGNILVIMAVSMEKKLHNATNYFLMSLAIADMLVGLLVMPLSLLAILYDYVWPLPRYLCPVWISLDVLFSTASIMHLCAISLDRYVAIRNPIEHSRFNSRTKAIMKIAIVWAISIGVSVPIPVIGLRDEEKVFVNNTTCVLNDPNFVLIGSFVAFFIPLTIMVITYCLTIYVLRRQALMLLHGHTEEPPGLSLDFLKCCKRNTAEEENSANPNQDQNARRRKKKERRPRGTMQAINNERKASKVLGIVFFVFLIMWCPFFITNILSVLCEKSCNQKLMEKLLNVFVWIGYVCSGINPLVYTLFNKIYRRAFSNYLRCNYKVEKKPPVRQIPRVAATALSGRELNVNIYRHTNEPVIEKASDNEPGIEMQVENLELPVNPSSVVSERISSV

Compound: COc1ccc(OCC2c3ccc(OCc4ccccc4)cc3CCN2C(=O)c2cccc(Br)c2)cc1 (stereo not given)
- Activity [1]: 90%
- inhibition [2]: < 50%
- inhibition [3]: < 50%
- inhibition [4]: < 50%
- Activity [5]: 99%
- inhibition [6]: < 50%
- inhibition [7]: < 50%
- Activity [8]: 213%
- inhibition [9]: < 50%
- inhibition [10]: < 50%
- inhibition [11]: < 50%
- Ki [12]: > 5 µM
- inhibition [13]: < 50%
- inhibition [14]: < 50%
- inhibition [15]: < 50%
- Activity [16]: 93%
- Activity [17]: 91%
- Activity [18]: 95%
- inhibition [19]: < 50%
- inhibition [20]: < 50%
- Activity [21]: 97%
- inhibition [22]: < 50%
- Activity [23]: 92%
- inhibition [24]: < 50%
- inhibition [25]: < 50%
- inhibition [26]: < 50%
- inhibition [27]: < 50%
- inhibition [28]: < 50%
- Activity [29]: 105%
- inhibition [30]: < 50%
